Source: ChEMBL document CHEMBL5523688, “Selective targeting of human TET1 by cyclic peptide inhibitors: Insights from biochemical profiling” (Bioorg Med Chem, 2024)

Columns and labels:
[1] = biological target: T1, Methylcytosine dioxygenase TET1 (Homo sapiens, UniProt Q8NFU7); experiment: Inhibition of FLAG-tagged human TET1 catalytic domain (E1418 to V2136 residues) expressed in doxycycline induced human U2OS cells incubated for 24 hrs by immunofluorescence assay; assay type: cell-based
How it was run: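 U2OS cells stably carrying dox-inducible FLAG-tagged TET1 catalytic domain (E1418–V2136), 5,000/well, seeded 4 h at 37 °C in DMEM with Tet-approved 10% FBS, pen/strep and L-glutamine. Doxycycline 1 µg/mL induction plus compound dosing (1% DMSO final) for 24 h. After fixation, cells were co-stained with anti-5hmC and anti-FLAG antibodies plus DAPI, then imaged. Read-out was mean 5hmC fluorescence in FLAG-positive cells.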

[2] = system: Methylcytosine dioxygenase TET2 (Homo sapiens), Q6N021 [UNDEFINED MUTATION]; details: time 20.0 min
[3] = biological target: T1, Methylcytosine dioxygenase TET1; experiment: Inhibition of N-terminal 3xFlag-tagged recombinant human TET1 catalytic domain (E1418 to V2136 residues) expressed in baculovirus infected Sf9 cells using 5-methylcytosine as substrate preincubated for 10 mins followed by substrate and DNA-cofactor addition measured after 30 mins by Alphascreen assay; details: read-out: pIC50 (converted)
How it was run: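 TET1 catalytic domain (E1418–V2136, Sf9 baculovirus) at 2 nM was preincubated 10 min with inhibitor (1% DMSO) in HEPES 50 mM pH 7.3, 150 mM NaCl, 0.1% BSA, 0.01% Tween-20. Reaction was started with ascorbate 200 µM, Fe(II) 20 µM, 2OG 20 µM and 5mC ssDNA 10 nM, run 30 min, then EDTA-quenched. Anti-5hmC antibody with AlphaScreen beads, 45–60 min, luminescence read. Three independent replicates.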

[4] = biological target: Methylcytosine dioxygenase TET1 (Mus musculus, UniProt Q3URK3); experiment: Inhibition of recombinant mouse TET1 catalytic domain (E1367 to V2039 residues) expressed in baculovirus expression system using 5-methylcytosine as substrate preincubated for 10 mins followed by substrate and DNA-cofactor addition measured after 9 mins by Alphascreen assay
How it was run: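 Murine Tet1 catalytic domain (E1367–V2039, High Five baculovirus) at 2 nM was preincubated 10 min with inhibitor (1% DMSO) in HEPES 50 mM pH 7.3, NaCl 150 mM, BSA 0.1%, Tween-20 0.01%. Ascorbate 200 µM, Fe(II) 20 µM, 2OG 20 µM and 5mC ssDNA 10 nM were added; reaction ran 9 min, then EDTA-quenched. AlphaScreen anti-5hmC detection by luminescence.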

Homo sapiens = species on record: Homo sapiens; experiment: Selectivity ratio of pIC50 for inhibition of N-terminal 3xFlag-tagged recombinant human TET1 catalytic domain (E1418 to V2136 residues) expressed in baculovirus infected Sf9 cells to pIC50 for inhibition of N-terminal His-tagged recombinant human TET2 catalytic domain LCIdel mutant (D1129 to G1936 residues with Y1481 to N1843 replaced by 3 x GGGGS linker) expressed in Escherichia coli BL21 (DE3)
[5] = biological target: Methylcytosine dioxygenase TET3 (Homo sapiens, UniProt O43151); experiment: Inhibition of recombinant human TET3 catalytic domain (E824 to I1795 residues) expressed in baculovirus infected Sf9 cells using 5-methylcytosine as substrate preincubated for 10 mins followed by substrate and DNA-cofactor addition measured after 10 mins by Alphascreen assay; details: read-out: pIC50 (converted)
[6] = biological target: T2, Methylcytosine dioxygenase TET2 (Homo sapiens, UniProt Q6N021); experiment: (§1) Inhibition of N-terminal His-tagged recombinant human TET2 catalytic domain LCIdel mutant (D1129 to G1936 residues with Y1481 to N1843 replaced by 3 x GGGGS linker) expressed in Escherichia coli BL21 (DE3) using 5-methylcytosine as substrate preincubated for 10 mins followed by substrate and DNA-cofactor addition measured after 10 mins by Alphascreen assay
[7] = biological target: T2, Methylcytosine dioxygenase TET2; experiment: as §1, with “after 12” for “after 10”, “by SPE-MS analysis” for “by Alphascreen assay”

T1 sequence (Q8NFU7 whole entry, the tested form may be a part): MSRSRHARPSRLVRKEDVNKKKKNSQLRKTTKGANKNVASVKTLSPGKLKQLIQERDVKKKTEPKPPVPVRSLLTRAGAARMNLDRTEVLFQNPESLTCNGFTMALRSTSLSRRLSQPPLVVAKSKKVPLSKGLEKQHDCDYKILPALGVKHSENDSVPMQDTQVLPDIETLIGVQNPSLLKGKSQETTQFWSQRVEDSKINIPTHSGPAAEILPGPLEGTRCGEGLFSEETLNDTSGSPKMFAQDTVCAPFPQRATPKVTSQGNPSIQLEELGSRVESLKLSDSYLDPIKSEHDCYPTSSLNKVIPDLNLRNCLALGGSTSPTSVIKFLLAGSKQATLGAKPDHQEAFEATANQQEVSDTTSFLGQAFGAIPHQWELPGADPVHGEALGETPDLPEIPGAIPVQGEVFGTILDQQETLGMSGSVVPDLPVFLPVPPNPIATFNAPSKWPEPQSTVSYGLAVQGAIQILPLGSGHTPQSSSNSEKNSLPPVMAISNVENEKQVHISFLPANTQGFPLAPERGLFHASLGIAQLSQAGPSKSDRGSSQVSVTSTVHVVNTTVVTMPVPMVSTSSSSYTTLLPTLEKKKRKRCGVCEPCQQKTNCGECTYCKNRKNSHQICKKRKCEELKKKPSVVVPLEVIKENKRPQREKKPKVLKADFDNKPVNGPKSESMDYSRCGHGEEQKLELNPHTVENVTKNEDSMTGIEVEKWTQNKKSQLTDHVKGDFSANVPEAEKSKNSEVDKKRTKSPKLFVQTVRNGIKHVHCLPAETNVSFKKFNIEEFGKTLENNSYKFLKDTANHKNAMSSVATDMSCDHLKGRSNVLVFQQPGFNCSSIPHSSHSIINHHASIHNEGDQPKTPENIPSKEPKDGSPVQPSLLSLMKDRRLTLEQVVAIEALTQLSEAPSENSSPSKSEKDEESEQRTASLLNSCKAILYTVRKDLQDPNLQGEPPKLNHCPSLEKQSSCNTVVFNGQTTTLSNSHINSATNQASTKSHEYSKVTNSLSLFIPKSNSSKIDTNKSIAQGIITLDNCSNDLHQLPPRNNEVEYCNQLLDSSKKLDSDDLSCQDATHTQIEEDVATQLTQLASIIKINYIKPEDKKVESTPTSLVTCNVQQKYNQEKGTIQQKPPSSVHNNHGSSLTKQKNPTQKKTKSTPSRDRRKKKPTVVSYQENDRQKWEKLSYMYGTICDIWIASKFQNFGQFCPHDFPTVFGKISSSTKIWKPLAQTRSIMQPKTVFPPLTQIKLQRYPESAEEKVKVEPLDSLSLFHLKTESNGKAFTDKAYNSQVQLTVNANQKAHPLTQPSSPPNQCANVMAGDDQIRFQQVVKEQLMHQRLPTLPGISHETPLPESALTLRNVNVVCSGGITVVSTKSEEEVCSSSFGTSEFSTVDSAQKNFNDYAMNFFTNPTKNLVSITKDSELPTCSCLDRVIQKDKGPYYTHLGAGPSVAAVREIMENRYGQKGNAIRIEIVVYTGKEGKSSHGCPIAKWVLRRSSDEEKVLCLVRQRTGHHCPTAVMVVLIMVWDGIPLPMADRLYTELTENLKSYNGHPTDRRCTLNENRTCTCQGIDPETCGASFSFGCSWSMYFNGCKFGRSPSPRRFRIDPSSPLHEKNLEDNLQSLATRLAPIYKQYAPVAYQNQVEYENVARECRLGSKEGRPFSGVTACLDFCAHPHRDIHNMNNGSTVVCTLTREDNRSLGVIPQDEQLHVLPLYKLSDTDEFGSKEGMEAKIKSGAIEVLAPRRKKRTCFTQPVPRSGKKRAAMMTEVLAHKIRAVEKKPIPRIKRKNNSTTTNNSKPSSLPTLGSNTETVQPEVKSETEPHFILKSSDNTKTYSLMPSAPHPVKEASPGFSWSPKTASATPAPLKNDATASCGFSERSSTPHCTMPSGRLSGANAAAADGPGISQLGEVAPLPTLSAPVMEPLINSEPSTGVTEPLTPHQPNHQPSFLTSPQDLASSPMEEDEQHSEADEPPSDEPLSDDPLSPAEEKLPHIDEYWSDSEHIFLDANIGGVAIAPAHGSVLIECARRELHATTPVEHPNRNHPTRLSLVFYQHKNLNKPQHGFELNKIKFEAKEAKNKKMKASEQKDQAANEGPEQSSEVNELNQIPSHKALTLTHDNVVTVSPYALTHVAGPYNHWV

IC50 [1] [µM] | SMILES | deltapIC50 [2] | IC50 [3] [µM] | IC50 [4] [µM] | Ratio pIC50 (Homo sapiens) | IC50 [5] [µM] | pIC50 [6] | pIC50 [7]
22 | O=C(O)c1ccc(O)c2ncccc12 | 0.07 | 0.562 | 0.427 | – | – | – | –
– | CC[C@H](C)[C@@H]1NC(=O)[C@H](CC(C)C)NC(=O)[C@H](Cc2c[nH]c3ccccc23)NC(=O)[C@H](Cc2c[nH]c3ccccc23)NC(=O)[C@H]([C@@H](C)O)NC(=O)[C@H](Cc2ccc(O)cc2)NC(=O)[C@H](CC(C)C)NC(=O)[C@H](C)NC(=O)[C@H](Cc2ccc(O)cc2)NC(=O)[C@H](CCC(=O)O)NC(=O)[C@H](CCCNC(=N)N)NC(=O)[C@@H](Cc2ccc(O)cc2)NC(=O)CSC[C@@H](C(N)=O)NC(=O)[C@H](CCC(N)=O)NC1=O | 1.22 | 0.204 | 45.7 | 12 | 49 | 4.38 | 5.6
